{
  "source": "ChEMBL document CHEMBL1629577",
  "about": "“Activity of T-705 in a hamster model of yellow fever virus infection in comparison with that of a chemically related compound, T-1106” (Antimicrob Agents Chemother, 2009)",
  "key": {"[1]": {"system": "Syrian golden hamster", "experiment": "Toxicity in syrian golden hamster infected with 10^2 CCID50 Yellow fever virus Jimenez assessed as weight change at 400 mg/kg/day, po administered twice daily for 8 days started 4 day post viral infection", "type": "organism-based, Mesocricetus auratus", "parameters": "route oral", "details": "in vivo"}, "[2]": {"system": "Syrian golden hamster", "experiment": "Toxicity in syrian golden hamster infected with 10^2 CCID50 Yellow fever virus Jimenez assessed as weight change at 400 mg/kg/day, po administered twice daily for 8 days started 1 day post viral infection", "type": "organism-based, Mesocricetus auratus", "parameters": "route oral", "details": "in vivo"}, "[3]": {"system": "Syrian golden hamster", "experiment": "Toxicity in syrian golden hamster infected with 10^2 CCID50 Yellow fever virus assessed as weight change in non surviving animals at 400 mg/kg/day, po BID administered for 8 days started 5 days post viral challenge", "type": "organism-based, Mesocricetus auratus", "parameters": "route oral", "details": "in vivo"}, "[4]": {"system": "Syrian golden hamster", "experiment": "Toxicity in syrian golden hamster infected with 10^2 CCID50 Yellow fever virus assessed as weight change in non surviving animals at 400 mg/kg/day, po BID administered for 8 days started 4 days post viral challenge", "type": "organism-based, Mesocricetus auratus", "parameters": "route oral", "details": "in vivo"}, "[5]": {"experiment": "Selectivity index, ratio of CC50 for African green monkey vero cells to EC90 for Yellow fever virus 17D", "type": "toxicity, cell-based", "details": "read-out: Selectivity Index", "method_in_brief": "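SI was calculated as the CC50 in uninfected Vero cells divided by the EC90 from the YFV 17D virus yield reduction assay in Vero cells.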"}, "[6]": {"system": "Syrian golden hamster", "experiment": "Toxicity in syrian golden hamster assessed as number of animals alive at 400 mg/kg/day, po BID administered for 8 days", "type": "organism-based, Mesocricetus auratus", "parameters": "route oral", "details": "in vivo, 192 h", "method_in_brief": "(§1)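 Uninfected toxicity-control hamsters, three per group, were dosed p.o. in 0.4% carboxymethyl cellulose twice daily, 12 h apart, for 8 days. Deaths were recorded daily. Body weights were taken at 0, 3 and 6 dpi.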"}, "[7]": {"system": "Syrian golden hamster", "experiment": "Toxicity in syrian golden hamster infected with 10^2 CCID50 Yellow fever virus Jimenez assessed as weight change at 400 mg/kg/day, po administered twice daily for 8 days started 5 day post viral infection", "type": "organism-based, Mesocricetus auratus", "parameters": "route oral", "details": "in vivo"}, "[8]": {"system": "Syrian golden hamster", "experiment": "Toxicity in syrian golden hamster infected with 10^2 CCID50 Yellow fever virus assessed as weight change in surviving animals at 400 mg/kg/day, po BID administered for 8 days started 5 days post viral challenge", "type": "organism-based, Mesocricetus auratus", "parameters": "route oral", "details": "in vivo"}, "[9]": {"system": "Syrian golden hamster", "experiment": "Toxicity in syrian golden hamster infected with 10^2 CCID50 Yellow fever virus Jimenez assessed as weight change at 100 mg/kg/day, po administered twice daily for 8 days started 4 hrs prior to viral infection", "type": "organism-based, Mesocricetus auratus", "parameters": "route oral", "details": "in vivo"}, "[10]": {"system": "Syrian golden hamster", "experiment": "Toxicity in syrian golden hamster infected with 10^2 CCID50 Yellow fever virus Jimenez assessed as weight change at 400 mg/kg/day, po administered twice daily for 8 days started 2 day post viral infection", "type": "organism-based, Mesocricetus auratus", "parameters": "route oral", "details": "in vivo"}, "[11]": {"system": "Syrian golden hamster", "experiment": "Toxicity in syrian golden hamster infected with 10^2 CCID50 Yellow fever virus assessed as weight change in surviving animals at 400 mg/kg/day, po BID administered for 8 days started 4 days post viral challenge", "type": "organism-based, Mesocricetus auratus", "parameters": "route oral", "details": "in vivo"}, "[12]": {"system": "Syrian golden hamster", "experiment": "Toxicity in syrian golden hamster infected with 10^2 CCID50 Yellow fever virus Jimenez assessed as weight change at 200 mg/kg/day, po administered twice daily for 8 days started 4 hrs prior to viral infection relative to control", "type": "organism-based, Mesocricetus auratus", "parameters": "route oral", "details": "in vivo"}, "[13]": {"experiment": "Cytotoxicity against African green monkey Vero cells by luciferase-based cell viability assay", "details": "chlorocebus sabaeus", "method_in_brief": "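Uninfected Vero cells exposed to compound were assayed for ATP content by luminescence (Cell-Titer Glo) to derive the CC50.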"}, "[14]": {"system": "Syrian golden hamster", "experiment": "Toxicity in syrian golden hamster infected with 10^2 CCID50 Yellow fever virus Jimenez assessed as weight change at 400 mg/kg/day, po administered twice daily for 8 days started 3 day post viral infection", "type": "organism-based, Mesocricetus auratus", "parameters": "route oral", "details": "in vivo"}, "[15]": {"system": "Syrian golden hamster", "experiment": "Toxicity in syrian golden hamster infected with 10^2 CCID50 Yellow fever virus Jimenez assessed as weight change at 400 mg/kg/day, po administered twice daily for 8 days started 4 hrs prior to viral infection relative to control", "type": "organism-based, Mesocricetus auratus", "parameters": "route oral", "details": "in vivo"}, "[16]": {"system": "Syrian golden hamster", "experiment": "Toxicity in syrian golden hamster assessed as weight change at 400 mg/kg/day, po BID administered for 8 days", "type": "organism-based, Mesocricetus auratus", "parameters": "route oral", "details": "in vivo, 192 h", "method_in_brief": "as §1"}, "[17]": {"system": "Yellow fever virus", "experiment": "Antiviral activity against Yellow fever virus 17D infected in African green monkey Vero cells assessed as reduction in virus yield", "type": "functional", "method_in_brief": "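Virus yield reduction in Vero cells infected with YFV 17D after compound exposure, with progeny virus titred by CCID50. The EC90 was averaged over separate experiments.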"}, "[18]": {"system": "Syrian golden hamster", "experiment": "Toxicity in syrian golden hamster infected with 10^2 CCID50 Yellow fever virus Jimenez assessed as weight change at 10 mg/kg/day, po administered twice daily for 8 days started 4 hrs prior to viral infection relative to control", "type": "organism-based, Mesocricetus auratus", "parameters": "route oral", "details": "in vivo"}, "[19]": {"system": "Yellow fever virus", "experiment": "Antiviral activity against 10^2 CCID50 Yellow fever virus Jimenez infected in syrian golden hamster assessed as mean day of death […] at 50 mg/kg/day, po administered twice daily for 8 days started 4 hrs prior to viral infection relative to control", "type": "functional"}, "[20]": {"system": "Yellow fever virus", "experiment": "Antiviral activity against 10^2 CCID50 Yellow fever virus Jimenez infected in syrian golden hamster assessed as serum survival of animal at 50 mg/kg/day, po administered twice daily for 8 days started 4 hrs prior to viral infection", "type": "functional, organism-based"}, "[21]": {"system": "Yellow fever virus", "experiment": "Antiviral activity against Yellow fever virus 17D infected in African green monkey Vero cells assessed as inhibition of virus induced cytopathic effect by microscopic analysis", "type": "functional, cell-based"}, "[22]": {"system": "Yellow fever virus", "experiment": "Antiviral activity against 10^2 CCID50 Yellow fever virus Jimenez infected in syrian golden hamster assessed as serum ALT level at 10 mg/kg/day, po administered twice daily for 8 days started 4 hrs prior to viral infection", "type": "functional"}, "[23]": {"system": "Yellow fever virus", "experiment": "Antiviral activity against 10^2 CCID50 Yellow fever virus Jimenez infected in syrian golden hamster assessed as mean day of death […] at 32 mg/kg/day, po administered twice daily for 8 days started 4 hrs prior to viral infection relative to control", "type": "functional"}, "[24]": {"system": "Yellow fever virus", "experiment": "Antiviral activity against 10^2 CCID50 Yellow fever virus Jimenez infected in syrian golden hamster assessed as serum ALT level at 32 mg/kg/day, po administered twice daily for 8 days started 4 hrs prior to viral infection", "type": "functional"}, "[25]": {"system": "Yellow fever virus", "experiment": "Antiviral activity against Yellow fever virus 17D infected in African green monkey Vero cells assessed as inhibition of virus induced cytopathic effect […] by NR dye uptake assay", "type": "functional, cell-based"}, "[26]": {"system": "Yellow fever virus", "experiment": "Antiviral activity against 10^2 CCID50 Yellow fever virus Jimenez infected in syrian golden hamster assessed as mean day of death […] at 10 mg/kg/day, po administered twice daily for 8 days started 4 hrs prior to viral infection relative to control", "type": "functional"}, "[27]": {"system": "Syrian golden hamster", "experiment": "Toxicity in syrian golden hamster infected with 10^2 CCID50 Yellow fever virus Jimenez assessed as weight change at 32 mg/kg/day, po administered twice daily for 8 days started 4 hrs prior to viral infection relative to control", "type": "organism-based, Mesocricetus auratus", "parameters": "route oral", "details": "in vivo"}, "[28]": {"system": "Yellow fever virus", "experiment": "Antiviral activity against Yellow fever virus 17D infected in African green monkey Vero cells assessed as inhibition of virus induced cytopathic effect by luciferase reporter gene assay", "type": "functional, cell-based"}, "[29]": {"system": "Yellow fever virus", "experiment": "Antiviral activity against 10^2 CCID50 Yellow fever virus Jimenez infected in syrian golden hamster assessed as serum survival of animal at 32 mg/kg/day, po administered twice daily for 8 days started 4 hrs prior to viral infection", "type": "functional, organism-based"}, "[30]": {"system": "Yellow fever virus", "experiment": "Antiviral activity against Yellow fever virus 17D infected in African green monkey Vero cells assessed as time required for inhibition of viral replication at 6400 uM up to 12 hrs post-viral infection", "type": "functional, cell-based"}, "[31]": {"system": "Yellow fever virus", "experiment": "Antiviral activity against 10^2 CCID50 Yellow fever virus Jimenez infected in syrian golden hamster assessed as reduction in viral titer in liver at 32 mg/kg/day administered twice daily for 8 days started 6 days post infection by quantitative RT-PCR analysis", "type": "functional"}},
  "note": "The source made the active and inactive calls. No cut-off for these calls is given here.",
  "data": [
    {"smiles": "NC(=O)c1nc(F)c[nH]c1=O", "note": "[FAVIPIRAVIR]", "values": [
      {"measurement": "Activity", "setting": "[1]", "result": -3, "unit": "g"},
      {"measurement": "Activity", "setting": "[2]", "result": -0.3, "unit": "g"},
      {"measurement": "Activity", "setting": "[3]", "result": -7.3, "unit": "g"},
      {"measurement": "Activity", "setting": "[4]", "result": -18.5, "unit": "g"},
      {"measurement": "selectivity ratio", "setting": "[5]", "result": "> 19"},
      {"measurement": "Activity", "setting": "[6]", "result": "Non-toxic"},
      {"measurement": "Activity", "setting": "[7]", "result": -4.5, "unit": "g"},
      {"measurement": "Activity", "setting": "[8]", "result": -2.8, "unit": "g"},
      {"measurement": "Activity", "setting": "[9]", "result": -2.9, "unit": "g"},
      {"measurement": "Activity", "setting": "[10]", "result": 0, "unit": "g"},
      {"measurement": "Activity", "setting": "[11]", "result": 2.2, "unit": "g"},
      {"measurement": "Activity", "setting": "[12]", "result": 2.2, "unit": "g"},
      {"measurement": "CC50", "setting": "[13]", "result": "> 6.37", "unit": "mM"},
      {"measurement": "Activity", "setting": "[14]", "result": -4.1, "unit": "g"},
      {"measurement": "Activity", "setting": "[15]", "result": 5.2, "unit": "g"},
      {"measurement": "Activity", "setting": "[16]", "result": 5.3, "unit": "g"}
    ]},
    {"smiles": "NC(=O)c1ncn([C@@H]2O[C@H](CO)[C@@H](O)[C@H]2O)n1", "note": "[RIBAVIRIN]", "values": [
      {"measurement": "EC90", "setting": "[17]", "result": 0.69, "unit": "mM"},
      {"measurement": "selectivity ratio", "setting": "[5]", "result": "> 6"},
      {"measurement": "Activity", "setting": "[18]", "result": 2.4, "unit": "g"},
      {"measurement": "Time", "setting": "[19]", "result": ">21", "unit": "days"},
      {"measurement": "Activity", "setting": "[20]", "result": "Active"},
      {"measurement": "EC50", "setting": "[21]", "result": 0.028, "unit": "mM"},
      {"measurement": "Activity", "setting": "[22]", "result": 103, "unit": "IU/L"},
      {"measurement": "CC50", "setting": "[13]", "result": "> 4.1", "unit": "mM"}
    ]},
    {"smiles": "NC(=O)c1nccn([C@@H]2O[C@H](CO)[C@@H](O)[C@H]2O)c1=O", "values": [
      {"measurement": "Time", "setting": "[23]", "result": ">21", "unit": "days"},
      {"measurement": "Activity", "setting": "[24]", "result": 154, "unit": "IU/L"},
      {"measurement": "EC90", "setting": "[17]", "result": 1.11, "unit": "mM"},
      {"measurement": "selectivity ratio", "setting": "[5]", "result": "> 3.6"},
      {"measurement": "EC50", "setting": "[25]", "result": 1.8, "unit": "mM"},
      {"measurement": "Time", "setting": "[26]", "result": 8, "unit": "days"},
      {"measurement": "Activity", "setting": "[27]", "result": 0.2, "unit": "g"},
      {"measurement": "EC50", "setting": "[28]", "result": 2.63, "unit": "mM"},
      {"measurement": "Activity", "setting": "[29]", "result": "Active"},
      {"measurement": "Activity", "setting": "[30]", "result": "Active"},
      {"measurement": "EC50", "setting": "[21]", "result": 1.08, "unit": "mM"},
      {"measurement": "Activity", "setting": "[31]", "result": 85, "unit": "IU/L"},
      {"measurement": "CC50", "setting": "[13]", "result": "> 4", "unit": "mM"}
    ]}
  ]
}
